Test results as given in ChEMBL document CHEMBL4725451, “Discovery of Tricyclic Xanthines as Agonists of the Cannabinoid-Activated Orphan G-Protein-Coupled Receptor GPR18” (ACS Med Chem Lett, 2020).
Calls of active or inactive are those of the source. No cut-off for these calls is given here.

Tests used:
[1] = target: T1, N-arachidonyl glycine receptor (Homo sapiens, UniProt Q14330); test: (§1) Agonist activity at Prolink1-tagged human GPR18 receptor expressed in CHO cells assessed as induction of beta-arrestin recruitment after 90 mins by beta-galactosidase based topcount luminescence analysis; assay type: cell-based
T1 sequence (Q14330 whole entry): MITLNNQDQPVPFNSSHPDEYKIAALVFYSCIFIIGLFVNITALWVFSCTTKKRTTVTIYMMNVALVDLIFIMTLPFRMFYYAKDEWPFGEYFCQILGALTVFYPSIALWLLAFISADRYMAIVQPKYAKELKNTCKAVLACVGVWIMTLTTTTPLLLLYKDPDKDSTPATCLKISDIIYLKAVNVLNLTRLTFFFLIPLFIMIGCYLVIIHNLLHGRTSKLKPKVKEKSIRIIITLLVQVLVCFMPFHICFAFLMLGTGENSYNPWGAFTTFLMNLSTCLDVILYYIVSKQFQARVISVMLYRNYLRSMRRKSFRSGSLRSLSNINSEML

[2] = target: T2, N-arachidonyl glycine receptor (Homo sapiens) (UniProt Q14330); test: Agonist activity at Prolink1-tagged human GPR18 receptor expressed in CHO cells assessed as induction of beta-arrestin recruitment at 10 uM after 90 mins by beta-galactosidase based topcount luminescence analysis relative to control; assay type: cell-based
T2 sequence (whole entry): T1 sequence (Q14330 whole entry)
Summary of the method: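 CHO cells stably expressing human GPR18, β-arrestin enzyme-complementation assay with luminescence read-out. Test compound at 10 μM single concentration; signal normalized to that of 10 μM Δ9-THC.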

[3] = target: T1, N-arachidonyl glycine receptor; test: Antagonist activity at Prolink1-tagged human GPR18 receptor expressed in CHO cells assessed as inhibition of THC-induced beta arrestin recruitment after 90 mins by beta-galactosidase based topcount luminescence analysis; assay type: functional, cell-based
[4] = target: T3, G-protein coupled receptor 55 (Homo sapiens, UniProt Q9Y2T6); test: Agonist activity at Prolink1-tagged human GPR55 receptor expressed in CHO cells assessed as induction of beta-arrestin recruitment after 90 mins by beta-galactosidase based topcount luminescence analysis; assay type: cell-based
T3 sequence (Q9Y2T6 whole entry): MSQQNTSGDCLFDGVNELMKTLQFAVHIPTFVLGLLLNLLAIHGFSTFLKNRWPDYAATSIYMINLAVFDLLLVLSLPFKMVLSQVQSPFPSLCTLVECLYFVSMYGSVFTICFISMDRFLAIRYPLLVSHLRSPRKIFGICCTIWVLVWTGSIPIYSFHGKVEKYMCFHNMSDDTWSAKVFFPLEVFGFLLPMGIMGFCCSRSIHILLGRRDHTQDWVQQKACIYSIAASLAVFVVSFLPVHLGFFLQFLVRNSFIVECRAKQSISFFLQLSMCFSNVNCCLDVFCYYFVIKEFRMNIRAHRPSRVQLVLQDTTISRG

[5] = target: T3, G-protein coupled receptor 55; test: Agonist activity at Prolink1-tagged human GPR55 receptor expressed in CHO cells assessed as induction of beta-arrestin recruitment at 10 uM after 90 mins by beta-galactosidase based topcount luminescence analysis relative to control; assay type: cell-based
Summary of the method: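 CHO cells stably expressing GPR55, β2-arrestin recruitment detected by enzyme complementation and luminescence. Compounds tested at 10 μM; effect normalized to signal from 1 μM LPI.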

[6] = target: T3, G-protein coupled receptor 55; test: Antagonist activity at Prolink1-tagged human GPR55 receptor expressed in CHO cells assessed as inhibition of lysophosphatidylinositol-induced beta arrestin recruitment after 90 mins by beta-galactosidase based topcount luminescence analysis; assay type: functional, cell-based
[7] = target: T3, G-protein coupled receptor 55; test: Antagonist activity at Prolink1-tagged human GPR55 receptor expressed in CHO cells assessed as inhibition of lysophosphatidylinositol-induced beta arrestin recruitment at 10 uM after 90 mins by beta-galactosidase based topcount luminescence analysis relative to control; assay type: functional, cell-based
Summary of the method: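 GPR55-expressing CHO cells, β-arrestin complementation luminescence. Percent inhibition by test compound at 10 μM of the response to 1 μM LPI.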

[8] = target: Cannabinoid receptor 1 (Homo sapiens) (UniProt P21554); test: Displacement of [3H]CP55,940 from human CB1 receptor expressed in CHO cell membranes after 2 hrs by liquid scintillation analysis
Cannabinoid receptor 1 (Homo sapiens), sequence (P21554 whole entry): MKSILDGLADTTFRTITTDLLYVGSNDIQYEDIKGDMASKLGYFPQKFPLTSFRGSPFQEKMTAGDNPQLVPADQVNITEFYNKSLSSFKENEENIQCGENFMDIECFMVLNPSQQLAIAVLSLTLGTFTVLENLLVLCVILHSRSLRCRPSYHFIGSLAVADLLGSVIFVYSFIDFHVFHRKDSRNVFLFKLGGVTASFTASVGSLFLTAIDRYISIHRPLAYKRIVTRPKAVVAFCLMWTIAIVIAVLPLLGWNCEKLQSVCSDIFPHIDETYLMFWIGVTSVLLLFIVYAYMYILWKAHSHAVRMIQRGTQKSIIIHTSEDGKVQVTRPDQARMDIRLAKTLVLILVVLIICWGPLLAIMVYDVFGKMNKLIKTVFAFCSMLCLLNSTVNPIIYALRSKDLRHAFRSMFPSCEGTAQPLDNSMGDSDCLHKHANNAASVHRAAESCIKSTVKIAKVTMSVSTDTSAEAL
Summary of the method: (§2)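 CB receptor radioligand binding: test compound at 10 μM single concentration, scored for displacement of a CB-specific radioligand and for any increase in bound radioligand.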

[9] = target: Cannabinoid receptor 2 (Homo sapiens) (UniProt P34972); test: Displacement of [3H]CP55,940 from human CB2 receptor expressed in CHO cell membranes after 2 hrs by liquid scintillation analysis; summary of the method: as §2
Cannabinoid receptor 2 (Homo sapiens), sequence (P34972 whole entry): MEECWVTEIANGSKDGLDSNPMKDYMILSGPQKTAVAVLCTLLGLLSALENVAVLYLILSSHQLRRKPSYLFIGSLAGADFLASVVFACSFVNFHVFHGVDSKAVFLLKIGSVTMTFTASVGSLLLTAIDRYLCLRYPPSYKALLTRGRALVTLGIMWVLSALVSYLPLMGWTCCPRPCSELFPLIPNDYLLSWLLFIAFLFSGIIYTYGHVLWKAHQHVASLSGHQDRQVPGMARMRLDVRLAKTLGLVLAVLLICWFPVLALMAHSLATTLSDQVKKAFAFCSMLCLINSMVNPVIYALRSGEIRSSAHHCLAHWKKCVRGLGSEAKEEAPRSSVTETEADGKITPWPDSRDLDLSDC

[10] = target: T2, N-arachidonyl glycine receptor (Homo sapiens); test: as §1, with “recruitment by measuring maximum inhibition of 2-(3-(6-(4-chlorophenoxy)hexyloxy)benzylidene)-6,7-dihydro-2H-imidazo[2,1-b][1,3]thiazin-3(5H)-one at 1 uM” for “recruitment”; assay type: cell-based; settings: filed as agonist
Summary of the method: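 Human GPR18 stably expressed in CHO cells, β-arrestin enzyme complementation. Antagonist concentration-inhibition curves run against a fixed 1 μM agonist stimulus. IC50 and maximal inhibition derived from curves; means of three independent experiments, each in duplicate.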

[11] = target: T2, N-arachidonyl glycine receptor (Homo sapiens); test: Agonist activity at Prolink1-tagged human GPR18 receptor expressed in CHO cells assessed as effect on induction of beta-arrestin recruitment after 90 mins in presence of 3 to 20 uM […] antagonist 2-(3-(6-(4-chlorophenoxy)hexyloxy)benzylidene)-6,7-dihydro-2H-imidazo[2,1-b][1,3]thiazin-3(5H)-one by beta-galactosidase based topcount luminescence analysis; assay type: cell-based; settings: filed as agonist
[12] = target: T2, N-arachidonyl glycine receptor (Homo sapiens); test: Agonist activity at Prolink1-tagged human GPR18 receptor expressed in CHO cells assessed as increase in beta-arrestin recruitment at 1 uM in presence of THC at lower concentrations after 90 mins by beta-galactosidase based topcount luminescence analysis; assay type: cell-based; settings: filed as agonist
Summary of the method: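 GPR18-CHO β-arrestin recruitment assay. Fixed agonist at 1 μM combined with a THC concentration–response series. Means of three independent experiments in duplicate.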

[13] = target: T2, N-arachidonyl glycine receptor (Homo sapiens); test: Agonist activity at Prolink1-tagged human GPR18 receptor expressed in CHO cells assessed as induction of beta-arrestin recruitment after 90 mins in presence of 3 uM THC by beta-galactosidase based topcount luminescence analysis; assay type: cell-based
Summary of the method: (§3)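 β-Arrestin recruitment in CHO cells expressing human GPR18. Agonist concentration–response curves recorded in the presence of fixed Δ9-THC (3 μM or 10 μM). Means of three independent experiments, each in duplicate.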

[14] = target: T2, N-arachidonyl glycine receptor (Homo sapiens); test: Agonist activity at Prolink1-tagged human GPR18 receptor expressed in CHO cells assessed as induction of beta-arrestin recruitment after 90 mins in presence of 10 uM THC by beta-galactosidase based topcount luminescence analysis relative to control; assay type: cell-based; summary of the method: as §3

SMILES	EC50 [1]	Activity [2]	IC50 [3]	EC50 [4]	Activity [5]	IC50 [6]	inhibition [7]	Activity ([2]; filed as agonist)	Activity [8]	Activity [9]	inhibition [10]	Activity [11]	Activity [12]	Activity [13]	inhibition [14]
CCCCN1CCCn2c1nc1c2c(=O)n(C)c(=O)n1C	> 10 µM	26%	> 10 µM	> 10 µM	-4%	> 10 µM	34%	–	–	–	–	–	–	–	–
CCCn1c(=O)c2c(nc3n2CCCN3CCc2c[nH]c3ccccc23)n(CCC)c1=O	> 10 µM	-12%	> 10 µM	> 10 µM	–	> 10 µM	-4%	–	–	–	–	–	–	–	–
Cn1c(=O)c2c(nc3n2CCCN3CCc2ccccc2)n(C)c1=O	> 10 µM	2%	> 10 µM	> 10 µM	16%	> 10 µM	-10%	–	–	–	–	–	–	–	–
C=C(C)[C@@H]1CCC(C)=C[C@H]1c1c(O)cc(O)cc1CCCCC	> 10 µM	–	> 10 µM	> 10 µM	7%	> 10 µM	33%	–	–	–	–	–	–	–	–
CCN(CC)CCN1CCCn2c1nc1c2c(=O)n(C)c(=O)n1C	> 10 µM	39%	> 10 µM	> 10 µM	4%	> 10 µM	-3%	–	–	–	–	–	–	–	–
COc1ccc(CCN2CCCn3c2nc2c3c(=O)n(C)c(=O)n2C)cc1OC	> 10 µM	-39%	> 10 µM	> 10 µM	15%	> 10 µM	32%	–	–	–	–	–	–	–	–
COCCN1CCCn2c1nc1c2c(=O)n(C)c(=O)n1C	> 10 µM	–	> 10 µM	> 10 µM	18%	> 10 µM	-4%	40%	–	–	–	–	–	–	–
CCCCC/C=C\C/C=C\C/C=C\C/C=C\CCCC(=O)NCC(=O)O [ARACHIDONOYL GLYCINE]	> 10 µM	–	> 10 µM	–	–	–	–	–	–	–	–	–	–	–	–
Cn1c(=O)c2c(nc3n2CCCN3CCc2ccc(Cl)cc2)n(C)c1=O	> 10 µM	14%	> 10 µM	> 10 µM	10%	> 10 µM	–	–	–	–	–	–	–	–	–
Cn1c(=O)c2c(nc3n2CCN3CCc2c[nH]c3ccccc23)n(C)c1=O	–	–	–	> 10 µM	–	> 10 µM	–	–	–	–	–	–	–	–	–
Cn1c(=O)c2c(nc3n2CCCCN3CCc2c[nH]c3ccccc23)n(C)c1=O	–	–	–	> 10 µM	–	> 10 µM	–	–	–	–	–	–	–	–	–
Cn1c(=O)c2c(nc3n2CCN3c2ccc(O)cc2)n(C)c1=O	> 10 µM	22%	> 10 µM	> 10 µM	13%	> 10 µM	–	–	–	–	–	–	–	–	–
Cn1c(=O)c2c(nc3n2CCCN3Cc2ccc(Cl)cc2)n(C)c1=O	> 10 µM	6%	> 10 µM	> 10 µM	-9%	> 10 µM	1%	–	–	–	–	–	–	–	–
Cn1c(=O)c2c(nc3n2CCCN3CCc2c[nH]c3ccccc23)n(C)c1=O	0.562 µM	–	–	> 10 µM	-5%	> 10 µM	20%	–	inactive	inactive	65%	Active	Active	inactive	inactive
CCCCCc1cc(O)c2c(c1)OC(C)(C)[C@@H]1CCC(C)=C[C@@H]21 [DRONABINOL]	–	–	–	> 10 µM	-4%	–	–	–	–	–	–	–	–	–	–
CCN1CCCn2c1nc1c2c(=O)n(C)c(=O)n1C	> 10 µM	2%	> 10 µM	> 10 µM	-16%	> 10 µM	17%	–	–	–	–	–	–	–	–
COc1ccc(CCN2CCCn3c2nc2c3c(=O)n(C)c(=O)n2C)cc1	> 10 µM	-2%	> 10 µM	> 10 µM	-6%	> 10 µM	–	–	–	–	–	–	–	–	–
CCCCCN1CCCn2c1nc1c2c(=O)n(C)c(=O)n1C	> 10 µM	-1%	> 10 µM	> 10 µM	10%	> 10 µM	–	–	–	–	–	–	–	–	–
